Laboratory results published in publication PMC6217654 (ACS Omega, 2018).
Peptide text beside a SMILES is read from it.

Assays:
[1] = test system: reserpine-induced hypothermia mice; test: Antagonistic effect on reserpine-induced hypothermia in mice; type: in vivo; details: p.o.; for CNS effect (reserpine-induced hypothermia), in words, SAR comparison: mice, data not shown or compared with 64
Method in brief: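 Male ddY mice (bought at 6 weeks, 1-week quarantine, ~25 °C). Reserpine 3 mg/kg s.c.; mice with rectal temperature ≤30 °C about 18 h later were used. Test compound in saline p.o. at 5 μmol/kg, TRH at 50 μmol/kg, saline controls. Rectal temperature by thermistor before and up to 7 h post-dose. Trapezoidal AUC0–7h, with saline AUC subtracted. Mean ± SD, ≥3 animals.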

[2] = PK of TRH mimetics in rat, cassette dosing i.v. and p.o.; type: in vivo; details: for MRT / Vd / clearance / half-life: male, Sprague-Dawley, plasma, iv, 1 umol/kg; for BA: oral 2 μmol/kg vs i.v. 1 μmol/kg
Method in brief: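 Cassette dosing in rats (n = 2, 302–364 g). p.o.: 2 μmol/5 mL/kg in DMSO/0.5% methylcellulose 1/4. i.v.: 1 μmol/1 mL/kg in DMSO/propylene glycol 1/1. Heparinized jugular blood; plasma precipitated with methanol/acetonitrile 1/1; LC/MS/MS, ESI positive. t1/2 from terminal phase; MRT by linear trapezoid with monoexponential extrapolation; BA = dose-normalized po/iv AUC ratio. Mean of two animals.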

Free fraction ratio = type: in vitro ADME, rat; details: in vitro
[3] = test system: rats with Ara-C-induced cerebellar damage; test: Ara-C-induced cerebellar ataxia in rats, open field fall index; type: in vivo, rat
[4] = PK of TRH and 79 after oral administration to fasted conscious rats; type: in vivo, rat; details: male, Wistar, rat, plasma, po, 40 mg/kg
Method in brief: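 Male Wistar rats (10–11 weeks, 230–274 g, n ≥ 4), fasted from the evening before dosing to the 12 h sample. Jugular cannula placed under isoflurane 2–3 days before. Single p.o. dose of 40 mg/4 mL/kg in saline. Heparinized blood (~0.3 mL) drawn via cannula; plasma deproteinized with methanol; HPLC with UV absorbance detection. Cmax, Tmax, AUC0–8h given as mean ± SD.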

human TRH-R = details: read-out: Ki for human TRH-R; in vitro binding, reported previously; cited from earlier work
[5] = cited from earlier work

MRT [2]	Vd [2]	clearance [2]	half-life [2]	SMILES	CNS effect (reserpine-induced hypothermia), in words, SAR comparison [1]	other results
				NC(=O)[C@@H]1CCCN1C(=O)[C@H](Cc1cncs1)NC(=O)[C@@H]1CCC(=O)N1 [Compound 56, L-Pyroglutamyl-[3-(thiazol-5-yl)-L-alanyl]-L-prolinamide]	less than that of 64	
				NC(=O)[C@@H]1CSCN1C(=O)[C@H](Cc1cscn1)NC(=O)[C@@H]1CCC(=O)N1 [Compound 57, 3-{N-L-Pyroglutamyl-[3-(thiazol-4-yl)-L-alanyl]}-(4R)-4-thiazolidinecarboxamide] (HELM PEPTIDE1{[Glp].[O=C([C@H](Cc1cscn1)N[*:1])[*:2]].[O=C([C@@H]1CSCN1[*:1])[*:2]].[am]}$$$$V2.0)	less than that of 64	
				NC(=O)[C@@H]1CCCN1C(=O)[C@H](Cc1cscn1)NC(=O)[C@@H]1COC(=O)N1 [Compound 58, {[(4S)-(2-Oxooxazolidine-4-yl)carbonyl]-3-(thiazol-4-yl)-L-alanyl}-L-prolinamide]	maintained	
				C[C@H]1OC(=O)N(C)[C@@H]1C(=O)N[C@@H](Cc1cscn1)C(=O)N1CCC[C@H]1C(N)=O [Compound 60, {[(4S,5R)-3,5-Dimethyl-2-oxooxazolidine-4-carbonyl]-3-(thiazol-4-yl)-L-alanyl}-L-prolinamide]	decreased the CNS effects	
				C[C@H]1OC(=O)N(Cc2ccccc2)[C@@H]1C(=O)N[C@@H](Cc1cscn1)C(=O)N1CCC[C@H]1C(N)=O [Compound 61, {[(4S,5R)-3-Benzyl-5-Methyl-2-oxooxazolidine-4-carbonyl]-3-(thiazol-4-yl)-L-alanyl}-L-prolinamide]	decreased the CNS effects	
				C[C@H]1OC(=O)N[C@@H]1C(=O)N[C@@H](Cc1cncs1)C(=O)N1CCC[C@H]1C(N)=O [Compound 62]	less than that of 64	
				C[C@H]1OC(=O)N[C@@H]1C(=O)N[C@@H](Cc1cscn1)C(=O)N1CSC[C@H]1C(N)=O [Compound 63, 3-{N-[(4S,5R)-(5-Methyl-2-oxooxazolidine-4-yl)carbonyl]-3-(thiazol-4-yl)-L-alanyl}-(4R)-4-thiazolidinecarboxamide]	less than that of 64	
14.3 min	0.19 L/kg	13 mL/min/kg	13.5 min	C[C@@H]1OC(=O)N[C@@H]1C(=O)N[C@@H](Cc1cscn1)C(=O)N1CCC[C@H]1C(N)=O [Compound 64, {[(4S,5S)-(5-Methyl-2-oxooxazolidine-4-yl)carbonyl]-3-(thiazol-4-yl)-L-alanyl}-L-prolinamide]		BA [2]: 1.1%; fu: free fraction ratio in serum (Free fraction ratio): >99%
11 min	0.16 L/kg	14.2 mL/min/kg	9.8 min	C[C@@H]1OC(=O)N[C@@H]1C(=O)N[C@@H](Cc1cscn1)C(=O)N1CSC[C@H]1C(N)=O [Compound 68, 3-{N-[(4S,5S)-(5-Methyl-2-oxooxazolidine-4-yl)carbonyl]-3-(thiazol-4-yl)-L-alanyl}-(4R)-4-thiazolidinecarboxamide]		fu: free fraction ratio in serum (Free fraction ratio): >99%
14.6 min	0.25 L/kg	17.4 mL/min/kg	26.2 min	C[C@@H]1OC(=O)N[C@@H]1C(=O)N[C@@H](Cc1cscn1)C(=O)N1CCC[C@H]1C#N [Compound 69, 1-{N-[(4S,5S)-(5-Methyl-2-oxooxazolidine-4-yl)carbonyl]-3-(thiazol-4-yl)-L-alanyl}-(2S)-2-cyanopyrrolidine]		fu: free fraction ratio in serum (Free fraction ratio): >99%
				C[C@@H]1OC(=O)N[C@@H]1C(=O)N[C@@H](Cc1cncs1)C(=O)N1CCC[C@H]1C [Compound 71, 1-{N-[(4S,5S)-(5-Methyl-2-oxooxazolidine-4-yl)carbonyl]-3-(thiazol-5-yl)-L-alanyl}-(2R)-2-methylpyrrolidine]	less than that of 64	
				C[C@@H]1OC(=O)N[C@@H]1C(=O)N[C@@H](Cc1c[nH]cn1)C(=O)N1CCC[C@H]1C [Compound 72, 1-{N-[(4S,5S)-(5-Methyl-2-oxooxazolidine-4-yl)carbonyl]-L-histidyl}-(2R)-2-methylpyrrolidine]	less than that of 64	
				C[C@@H]1OC(=O)N[C@@H]1C(=O)N[C@@H](Cc1cscn1)C(=O)N1CCC[C@H]1C(=O)OCc1ccccc1 [Compound 74, {[(4S,5S)-5-Methyl-2-oxooxazolidine-4-carbonyl]-3-(thiazol-4-yl)-L-alanyl}-L-proline Benzyl Ester]	less than that of 64	
3.7 min	0.33 L/kg	89.2 mL/min/kg	3 min	NC(=O)[C@@H]1CCCN1C(=O)[C@H](Cc1cnc[nH]1)NC(=O)[C@@H]1CCC(=O)N1 [TRH, L-pGlu–L-His–L-Pro-NH2, reference compound]		rectal temperature compared with saline levels ([1]; 79 5 μmol/kg from 2 to 7 h, TRH 50 μmol/kg from 0 to 7 h): almost the same low rectal temperature profiles as the saline levels; rectal temperature ΔAUC0–7h = AUC0–7h(compounds) – AUC0–7h(saline) ([1]; reserpine-induced hypothermia mice, TRH 50 μmol/kg, 79 5 μmol/kg): –4.0 ± 3.3 °C·h; rectal temperature AUC0–7h ([1]; reserpine-induced hypothermia mice, TRH 50 μmol/kg, 79 5 μmol/kg, mean ± SD): 201.4 ± 3.3 °C·h; fall index ([3]; 10 mg/kg i.v. once, 30 min post-dose, mean ± SE, vehicle 2.06 ± 0.09): 1.05 ± 0.22; fall index ([3]; 30 mg/kg i.v. once, 30 min post-dose, mean ± SE, vehicle 2.06 ± 0.09): 0.87 ± 0.17; fall index ([3]; TRH 30, 100 and 300 mg/kg p.o. once daily for 7 days): no significant decrease; AUC(0-t) [4]: 68 ± 72 ng·h/mL; Cmax [4]: 50 ± 39 ng/mL; Tmax [4]: 45 ± 17.4 min; Ki (human TRH-R): 128 nM; t1/2 of degradation by the brain homogenate [5]: 7.9 min

SMILES	MRT [2]	Vd [2]	clearance [2]	half-life [2]	CNS effect (reserpine-induced hypothermia), in words, SAR comparison [1]	other results
C[C@@H]1OC(=O)N[C@@H]1C(=O)N[C@@H](Cc1cscn1)C(=O)N1CCC[C@H]1C [Compound 70, 1-{N-[(4S,5S)-(5-Methyl-2-oxooxazolidine-4-yl)carbonyl]-3-(thiazol-4-yl)-L-alanyl}-(2R)-2-methylpyrrolidine]	19.1 min	0.58 L/kg	30.6 mL/min/kg	21.6 min		BA [2]: 4.7%; fu: free fraction ratio in serum (Free fraction ratio): >99%
